Data on five compounds can be found in PMC10938134 (International Journal for Parasitology: Drugs and Drug …, 2024).

Assay [1] has as its system bloodstream stage of Trypanosoma brucei brucei. The assay is described as follows: Viability assay for T. brucei brucei. It is filed as cell-based. The conditions noted are these: 24 h.
Assay [2] concerns redox biosensor hGrx1-roGFP2 in bloodstream T. b. brucei. The assay is described as follows: Redox reporter assay for T. brucei brucei. The class given is cell-based, Trypanosoma brucei brucei. The conditions noted are these: compound at its EC50 for 1 h; p < 0.001 compared to DMSO-treated parasites. Put shortly:
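Exponential-phase bloodstream parasites expressing the redox biosensor were exposed for 1 h to the test compound, with 1% v/v DMSO as vehicle and untreated cells as minimum. Diamide at 500 μM for 20 min gave maximum oxidation. Samples were then incubated for 20 min with 1 mM DTT. Flow cytometry gave % biosensor oxidation relative to these maximum and minimum conditions.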
For orientation: Reporter assays use an easily measured gene product as a stand-in for the process of interest.

[3] abbreviates: Trypanosoma brucei, bloodstream parasites, 24 h incubation, compounds tested at 5 μM.

For the compound `N=C(N)c1ccc(N=NNc2ccc(C(=N)N)cc2)cc1` [Ber, Berenil, reference compound], the response in assay [1] (bloodstream T. b. brucei, concentration-response curves) was half-maximal at 430 ± 70 nM (EC50).

Turning to `OC[C@H]1O[C@@H]([Se]Cc2ccc3ccccc3n2)[C@H](O)[C@@H](O)[C@@H]1O` [compound 11, Quinolin-2-ylmethyl 1-seleno-β-D-glucopyranoside], in assay [1] (Trypanosoma brucei), the EC50 is roughly 5000 nM and the viability at 5 µM was 57.5 ± 3.8%.

Regarding `CC(=O)OC[C@H]1O[C@@H]([Se]Cc2ccc3ccccc3n2)[C@H](OC(C)=O)[C@@H](OC(C)=O)[C@@H]1OC(C)=O` [compound 12, Quinolin-2-ylmethyl 2,3,4,6-tetra-O-acetyl-1-seleno-β-D-glucopyranoside], the “significant oxidation of the redox biosensor (in words)” value in assay [2] is reported as “Except for the quinolino Se-glycoside 12”.

On to `COc1ccc2c(C[Se][C@@H]3O[C@H](CO)[C@@H](O)[C@H](O)[C@H]3O)cc(=O)oc2c1` [compound 13, 7-Methoxycoumarin-4-ylmethyl 1-seleno-β-D-glucopyranoside], for which, in assay [1] (setting [3]), the viability at 5 µM is 57.3 ± 0.4%.

`COc1ccc2c(C[Se][C@@H]3O[C@H](CO)[C@H](O)[C@H](O)[C@H]3O)cc(=O)oc2c1` [compound 14, 7-Methoxycoumarin-4-ylmethyl 1-seleno-β-D-galactopyranoside] gave a viability at 5 µM in assay [1] (setting [3]) of no more than 50%.

Usually EC50 stands for the concentration that produces a half-maximal response. A lower EC50 goes with a more potent agent. For orientation: viability means a per cent measure of how many cells are alive, often set against a control. High values mean less harm to the cells, low ones more harm to the cells.
